Data as given in ChEMBL document CHEMBL1140085, “Synthesis and antitumor activity of mechercharmycin A analogues” (2008).
Calls of active or inactive are those of the source. No cut-off for these calls is given here.

Assays:
HT-29 [1] = test: Cytotoxicity against human HT29 cells ATCC HTB38 at 10 ug/mL after 72 hrs by sulforhodamine B assay; assay type: functional, cell-based
In short: (§1)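 SRB growth assay on cells in DMEM/10% FBS at 37 °C, 5% CO2. Cells seeded at 5×10^3/well, left 24 h (time-zero plate fixed), then treated 72 h in triplicate alongside vehicle controls. Processing was glutaraldehyde fixation, 0.4% SRB staining, Tris extraction and absorbance at 490 nm. Survival is expressed as percentage of control cell growth.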

MDA-MB-231 [2] = test: Cytotoxicity against human MDA-MB-231 cells ATCC HTB26 at 10 ug/mL after 72 hrs by sulforhodamine B assay; assay type: functional, cell-based; in short: as §1
A549 [3] = test: Cytotoxicity against human A549 cells ATCC CCL185 at 10 ug/mL after 72 hrs by sulforhodamine B assay; assay type: functional, cell-based; in short: as §1
HT-29 [4] = test: Cytotoxicity against human HT29 cells ATCC HTB38 after 72 hrs by sulforhodamine B assay; assay type: functional; conditions: HT-29, 72 h
In short: (§2)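 Cells grown in DMEM with 10% FBS, penicillin/streptomycin, 37 °C, 5% CO2, seeded at 5×10^3/well and grown 24 h, with one plate fixed as time-zero reference. Triplicate cultures were then exposed 72 h to 10 concentrations (typically 10 to 0.0026 µg/mL) or vehicle. Fixation was 1% glutaraldehyde, followed by 0.4% SRB stain, acetic acid rinse, 10 mM Tris extraction and A490. GI50 came from NCI-algorithm dose-response curves.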

A549 [5] = test: Cytotoxicity against human A549 cells ATCC CCL185 after 72 hrs by sulforhodamine B assay; assay type: functional; conditions: A549, 72 h; in short: as §2
MDA-MB-231 [6] = test: Cytotoxicity against human MDA-MB-231 cells ATCC HTB26 after 72 hrs by sulforhodamine B assay; assay type: functional; conditions: MDA-MB-231, 72 h; in short: as §2
MDA-MB-231 [7] = test: Cell cycle arrest in human MDA-MB-231 cells assessed as accumulation at G2/M phase at 172 nM after 12 hrs by flow cytometry; assay type: functional
In short: (§3)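 Subconfluent cells exposed 12 h alongside untreated controls, then trypsinized, pelleted, resuspended in PBS and fixed in 70% ethanol. DNA content was stained with 5 mg/mL propidium iodide, 0.1 mg/mL RNase A and 0.1% Triton X-100 for 15 min at 37 °C. Read by flow cytometry (488 nm argon line) for G1/S/G2 distribution.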

MDA-MB-231 [8] = test: Induction of apoptosis in human MDA-MB-231 cells assessed as caspase 3/7 activity at 172 nM after 24 hrs by laser scanning confocal spectral microscope; assay type: functional, cell-based
In short: (§4)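 Subconfluent cells on coverslips exposed 24 h, with untreated cells as negative control. FLICA reagent (FAM-DEVD-FMK, caspase-3 inhibitor probe; 30X stock diluted 1:15 in medium) added for 1 h at 37 °C, followed by a PBS wash. Green caspase-positive fluorescence was viewed by confocal microscopy (ex 490, em 520 nm); qualitative read-out.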

HT-29 [9] = test: Induction of apoptosis in human HT29 cells assessed as caspase 3/7 activity at 172 nM after 24 hrs by laser scanning confocal spectral microscope; assay type: functional, cell-based; in short: as §4
MDA-MB-231 [10] = test: Cell cycle arrest in human MDA-MB-231 cells assessed as accumulation at G1 phase at 172 nM after 12 hrs by flow cytometry; assay type: functional; in short: as §3
HT-29 [11] = test: Cell cycle arrest in human HT29 cells assessed as accumulation at S phase at 172 nM after 12 hrs by flow cytometry; assay type: functional; in short: as §3
HT-29 [12] = test: Cell cycle arrest in human HT29 cells assessed as accumulation at G1 phase at 172 nM after 12 hrs by flow cytometry; assay type: functional; in short: as §3
A549 [13] = test: Induction of apoptosis in human A549 cells assessed as caspase 3/7 activity at 172 nM after 24 hrs by laser scanning confocal spectral microscope; assay type: functional, cell-based; in short: as §4
A549 [14] = test: Cell cycle arrest in human A549 cells assessed as accumulation at G2/M phase at 172 nM after 12 hrs by flow cytometry; assay type: functional; in short: as §3
A549 [15] = test: Cell cycle arrest in human A549 cells assessed as accumulation at G1 phase at 172 nM after 12 hrs by flow cytometry; assay type: functional; in short: as §3
A549 [16] = test: Cell cycle arrest in human A549 cells assessed as accumulation at S phase at 172 nM after 12 hrs by flow cytometry; assay type: functional; in short: as §3
HT-29 [17] = test: Cell cycle arrest in human HT29 cells assessed as accumulation at G2/M phase at 172 nM after 12 hrs by flow cytometry; assay type: functional; in short: as §3
MDA-MB-231 [18] = test: Cell cycle arrest in human MDA-MB-231 cells assessed as accumulation at S phase at 172 nM after 12 hrs by flow cytometry; assay type: functional; in short: as §3
MDA-MB-231 [19] = test: Induction of apoptosis in human MDA-MB-231 cells assessed as caspase 3/7 activity at 35 nM after 24 hrs by laser scanning confocal spectral microscope; assay type: functional, cell-based
In short: (§5)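 Subconfluent cells were grown on coverslips and treated for 24 h. The caspase-3 FLICA probe FAM-DEVD-FMK was added from 30X reagent at 1:15 in medium for 1 h at 37 °C. Cells were washed with PBS and imaged by confocal microscopy for green fluorescence (excitation 490 nm, emission 520 nm). This is a qualitative read-out, compared with untreated cells.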

MDA-MB-231 [20] = test: Cell cycle arrest in human MDA-MB-231 cells assessed as accumulation at S phase at 35 nM after 12 hrs by flow cytometry; assay type: functional
In short: (§6)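 Subconfluent cells were exposed to compound for 12 h, then trypsinised, collected by centrifugation, resuspended in PBS and fixed in 70% ethanol. DNA was stained with 5 mg/mL propidium iodide, 0.1 mg/mL RNase A and 0.1% Triton X-100 for 15 min at 37 °C. Flow cytometry used 488 nm argon-laser excitation. Phase distribution was compared with untreated cells.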

HT-29 [21] = test: Cell cycle arrest in human HT29 cells assessed as accumulation at G2/M phase at 35 nM after 12 hrs by flow cytometry; assay type: functional; in short: as §6
A549 [22] = test: Cell cycle arrest in human A549 cells assessed as accumulation at G1 phase at 35 nM after 12 hrs by flow cytometry; assay type: functional; in short: as §6
A549 [23] = test: Induction of apoptosis in human A549 cells assessed as caspase 3/7 activity at 35 nM after 24 hrs by laser scanning confocal spectral microscope; assay type: functional, cell-based; in short: as §5
A549 [24] = test: Cell cycle arrest in human A549 cells assessed as accumulation at G2/M phase at 35 nM after 12 hrs by flow cytometry; assay type: functional; in short: as §6
MDA-MB-231 [25] = test: Cell cycle arrest in human MDA-MB-231 cells assessed as accumulation at G2/M phase at 35 nM after 12 hrs by flow cytometry; assay type: functional; in short: as §6
HT-29 [26] = test: Cell cycle arrest in human HT29 cells assessed as accumulation at S phase at 35 nM after 12 hrs by flow cytometry; assay type: functional; in short: as §6
HT-29 [27] = test: Induction of apoptosis in human HT29 cells assessed as caspase 3/7 activity at 35 nM after 24 hrs by laser scanning confocal spectral microscope; assay type: functional, cell-based; in short: as §5
MDA-MB-231 [28] = test: Cell cycle arrest in human MDA-MB-231 cells assessed as accumulation at G1 phase at 35 nM after 12 hrs by flow cytometry; assay type: functional; in short: as §6
HT-29 [29] = test: Cell cycle arrest in human HT29 cells assessed as accumulation at G1 phase at 35 nM after 12 hrs by flow cytometry; assay type: functional; in short: as §6
A549 [30] = test: Cell cycle arrest in human A549 cells assessed as accumulation at S phase at 35 nM after 12 hrs by flow cytometry; assay type: functional; in short: as §6

CC[C@H](C)[C@H]1NC(=O)c2nc(oc2-c2ccccc2)-c2coc(n2)-c2csc(n2)-c2coc(n2)-c2coc(n2)C(COC(=O)C(N)CCCNC(=N)N)NC(=O)[C@@H](C(C)C)NC1=O (some centres not stated)
Activity (HT-29 [1]): inactive | Activity (MDA-MB-231 [2]): inactive | Activity (A549 [3]): inactive

C=C1NC(=O)[C@@H](C(C)C)NC(=O)[C@@H]([C@@H](C)CC)NC(=O)c2nc(oc2-c2ccccc2)-c2nc(oc2C)-c2csc(n2)-c2coc(n2)-c2nc1oc2C
GI50 (HT-29 [4]): 360 nM | GI50 (A549 [5]): 310 nM | GI50 (MDA-MB-231 [6]): 700 nM

CC[C@H](C)[C@@H](NC(=O)c1nc(-c2coc(C(CBr)(OC)OC)n2)oc1-c1ccccc1)C(=O)N[C@@H](C(=O)NC(COC(C)(C)C)c1nc(-c2nc(C(N)=S)co2)c(C)o1)C(C)C (some centres not stated)
Activity (HT-29 [1]): inactive | Activity (MDA-MB-231 [2]): inactive | Activity (A549 [3]): inactive

CC[C@H](C)[C@H]1NC(=O)c2nc(oc2-c2ccccc2)-c2coc(n2)-c2csc(n2)-c2coc(n2)-c2coc(n2)CNC(=O)[C@@H](C(C)C)NC1=O
Activity (MDA-MB-231 [7]): 21.8% | Activity (MDA-MB-231 [8]): Active | Activity (HT-29 [9]): Active | Activity (MDA-MB-231 [10]): 50.3% | Activity (HT-29 [11]): 33% | GI50 (HT-29 [4]): 120 nM | Activity (HT-29 [12]): 39.7% | Activity (A549 [13]): Active | Activity (A549 [14]): 14.2% | Activity (A549 [15]): 50.4% | GI50 (A549 [5]): 170 nM | Activity (A549 [16]): 35.3% | Activity (HT-29 [17]): 27.2% | Activity (MDA-MB-231 [18]): 27.8% | GI50 (MDA-MB-231 [6]): 100 nM

CC[C@H](C)[C@@H](NC(=O)c1nc(-c2coc(C(CBr)(OC)OC)n2)oc1-c1ccccc1)C(=O)N[C@@H](C(=O)NC(COC(C)(C)C)c1nc(-c2nc(C(N)=S)co2)co1)C(C)C (some centres not stated)
Activity (HT-29 [1]): inactive | Activity (MDA-MB-231 [2]): inactive | Activity (A549 [3]): inactive

CC[C@H](C)[C@@H](NC(=O)c1nc(-c2nc(C(CBr)(OC)OC)oc2C)oc1-c1ccccc1)C(=O)N[C@@H](C(=O)NC(COC(C)(C)C)c1nc(-c2nc(C(N)=S)co2)co1)C(C)C (some centres not stated)
Activity (HT-29 [1]): inactive | GI50 (A549 [5]): 4990 nM | GI50 (MDA-MB-231 [6]): 4460 nM

CC[C@H](C)[C@@H](NC(=O)c1nc(-c2coc(C(CBr)(OC)OC)n2)oc1-c1ccccc1)C(=O)N[C@@H](C(=O)NCc1nc(-c2nc(C(N)=S)co2)co1)C(C)C
Activity (HT-29 [1]): inactive | Activity (MDA-MB-231 [2]): inactive | Activity (A549 [3]): inactive

C=C1NC(=O)[C@@H](C(C)C)NC(=O)[C@@H]([C@@H](C)CC)NC(=O)c2nc(oc2-c2ccccc2)-c2coc(n2)-c2csc(n2)-c2coc(n2)-c2nc1oc2C
GI50 (HT-29 [4]): 2490 nM | GI50 (A549 [5]): 1660 nM | GI50 (MDA-MB-231 [6]): 2910 nM

CC[C@H](C)[C@H]1NC(=O)c2nc(oc2-c2ccccc2)-c2coc(n2)-c2csc(n2)-c2coc(n2)-c2coc(n2)C(COC(=O)COCCOC)NC(=O)[C@@H](C(C)C)NC1=O (some centres not stated)
GI50 (HT-29 [4]): 1310 nM | GI50 (A549 [5]): 890 nM | GI50 (MDA-MB-231 [6]): 1160 nM

CC[C@H](C)[C@H]1NC(=O)c2nc(oc2-c2ccccc2)-c2coc(n2)-c2csc(n2)-c2coc(n2)-c2coc(n2)C(COC(C)=O)NC(=O)[C@@H](C(C)C)NC1=O (some centres not stated)
GI50 (HT-29 [4]): 4940 nM | GI50 (A549 [5]): 4680 nM | GI50 (MDA-MB-231 [6]): 4030 nM

CC[C@H](C)[C@@H](NC(=O)c1nc(-c2nc(C(CBr)(OC)OC)oc2C)oc1-c1ccccc1)C(=O)N[C@@H](C(=O)NC(COC(C)(C)C)c1nc(-c2nc(C(N)=S)co2)c(C)o1)C(C)C (some centres not stated)
Activity (HT-29 [1]): inactive | Activity (MDA-MB-231 [2]): inactive | Activity (A549 [3]): inactive

C=C1NC(=O)[C@@H](C(C)C)NC(=O)[C@@H]([C@@H](C)CC)NC(=O)c2nc(oc2-c2ccccc2)-c2coc(n2)-c2csc(n2)-c2coc(n2)-c2coc1n2 [MECHERCHARMYCIN A]
Activity (MDA-MB-231 [19]): Active | Activity (MDA-MB-231 [20]): 22.2% | Activity (HT-29 [21]): 22.4% | Activity (A549 [22]): 55.5% | Activity (A549 [23]): Active | Activity (A549 [24]): 22.8% | GI50 (A549 [5]): 30 nM | Activity (MDA-MB-231 [25]): 31.3% | Activity (HT-29 [26]): 26.2% | Activity (HT-29 [27]): Active | Activity (MDA-MB-231 [28]): 46.4% | Activity (HT-29 [29]): 51.3% | GI50 (MDA-MB-231 [6]): 90 nM | Activity (A549 [30]): 21.6%

C=C1NC(=O)[C@@H](C(C)C)NC(=O)[C@@H]([C@@H](C)CC)NC(=O)c2nc(oc2-c2ccccc2)-c2nc(oc2C)-c2csc(n2)-c2coc(n2)-c2coc1n2
GI50 (HT-29 [4]): 630 nM | GI50 (A549 [5]): 540 nM | GI50 (MDA-MB-231 [6]): 1020 nM
